Test results from PubChem BioAssay AID493053 (Broad Institute, 2011).
“And” between values parts separate entries of the source, which are not always exact repeats. Equal entries are not always repeated. The source made the active and inactive calls.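 The calls were made as follows: active = signal falling with dose, half-maximal concentration at or below ten times the highest valid dose tested; inconclusive = flat curve with loss between 30% and 70%, or a poor fit; inactive = the rest, including flat or rising curves.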

Test system: not listed separately
Test: Ras-transformed BJeLR cell killing – BJeLR cells, dry powder, set 2, dose response (AID 493053)
Conditions: BJeLR fibroblasts viability, Alamar Blue fluorescence, 48 h; at 48 µM (top of the series)
Summary of the method: (§1)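 Medium – DMEM and M199 growth medium with heat-inactivated fetal bovine serum · Incubation – 48 h compound treatment at 37 °C, ~16 h Alamar Blue · Measured by – Alamar Blue fluorescence, excitation 544 nm, emission 590 nm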

Question: Which activity change, negative = viability loss does the source give for `Cc1onc(C(=O)N2CCN(C(c3ccccn3)c3ccccn3)CC2)c1[N+](=O)[O-]` here?
Answer: The activity change, negative = viability loss was 9.75% (inactive).

Question: For `CC(C)c1onc(C(=O)N2CCN(C(c3ccccc3)c3ccccc3)CC2)c1[N+](=O)[O-]`, which activity change, negative = viability loss is on record?
Answer: Its activity change, negative = viability loss is 2.95% (inactive).

Question: For `Cc1oc(C)c(C(=O)N2CCN(C(c3ccccc3)c3ccccc3)CC2)c1C`, which activity change, negative = viability loss is on record?
Answer: Its activity change, negative = viability loss is 12.2% (inactive).

Question: Which activity change, negative = viability loss does the source give for `O=C(c1ccc([N+](=O)[O-])o1)N1CCCN(C(c2ccccc2)c2ccccc2)CC1` here?
Answer: The activity change, negative = viability loss was -4.17% (inactive).

Question: With `Cc1onc(C(=O)N2CCN(C(c3ccccc3)c3ccccc3)CC2)c1C` as the compound, how does the activity change, negative = viability loss read?
Answer: Its activity change, negative = viability loss is 15.3% (inactive).

Question: With `O=C(c1noc2ccccc12)N1CCN(C(c2ccccc2)c2ccccc2)CC1` as the compound, how does the activity change, negative = viability loss read?
Answer: The activity change, negative = viability loss was 3.47% (inactive).

Question: For `Cc1onc(C(=O)N2CCN(C(c3ccncc3)c3ccncc3)CC2)c1[N+](=O)[O-]`, which activity change, negative = viability loss is on record?
Answer: The activity change, negative = viability loss was 8.19% (inactive).

Question: For `O=[N+]([O-])c1ccc(CN2CCN(C(c3ccccc3)c3ccccc3)CC2)o1`, which activity change, negative = viability loss is on record?
Answer: The activity change, negative = viability loss was 2.87% (inactive).

Question: For `CC(=O)Nc1c(C(=O)N2CCN(C(c3ccccc3)c3ccccc3)CC2)noc1C`, which activity change, negative = viability loss is on record?
Answer: The activity change, negative = viability loss was 11.2% (inactive).

Question: With `Cc1ccc(C(=O)N2CCN(C(c3ccccc3)c3ccccc3)CC2)c([N+](=O)[O-])c1` as the compound, how does the activity change, negative = viability loss read?
Answer: Its activity change, negative = viability loss is 14.9% (inactive).

Question: Which activity change, negative = viability loss does the source give for `Cc1onc(C(=O)N2CCN(C(c3ccccc3)c3ccccc3)CC2)c1N` here?
Answer: Its activity change, negative = viability loss is 10.4% (inactive).

Question: Which activity change, negative = viability loss does the source give for `Cc1onc(C(=O)N2CCN(C(c3ccccc3)c3ccccc3)CC2)c1NS(C)(=O)=O` here?
Answer: The activity change, negative = viability loss was 15.2% (inactive).

Question: Which activity change, negative = viability loss does the source give for `Cc1onc(C(=O)N2CCN(C(c3ccccc3)c3ccccc3)CC2)c1Br` here?
Answer: The activity change, negative = viability loss was 11.7% (inactive).

Same assay, conditions: BJeLR fibroblasts viability, Alamar Blue fluorescence, 48 h; at 68 µM (top of the series)

Question: For `CCOC(=O)N1CCN(C(=O)c2noc(C)c2[N+](=O)[O-])CC1`, which activity change, negative = viability loss is on record?
Answer: Its activity change, negative = viability loss is -2.12% (inactive).

Question: With `Cc1onc(C(=O)NCc2ccc(F)cc2)c1[N+](=O)[O-]` as the compound, how does the activity change, negative = viability loss read?
Answer: Its activity change, negative = viability loss is -1.57% (inactive).

Question: With `Cc1cc(C(=O)N2CCN(Cc3ccccc3)CC2)no1` as the compound, how does the activity change, negative = viability loss read?
Answer: Its activity change, negative = viability loss is 4.49% (inactive).

Question: With `COc1ccccc1N1CCN(C(=O)c2noc(C)c2[N+](=O)[O-])CC1` as the compound, how does the activity change, negative = viability loss read?
Answer: Its activity change, negative = viability loss is -5.96% (inactive).

Question: For `Cc1onc(C(=O)N2CCOCC2)c1[N+](=O)[O-]`, which activity change, negative = viability loss is on record?
Answer: Its activity change, negative = viability loss is -1.92% (inactive).

Test system: BJeLR fibroblasts viability, Alamar Blue fluorescence, 48 h
Test: as above
Conditions: not given
Summary of the method: as §1

Question: With `Cc1onc(C(=O)N2CCN(Cc3ccccc3)CC2)c1[N+](=O)[O-]` as the compound, how does the AC50 read?
Answer: Its AC50 is 65300 nM.

Question: For `O=C(NCCNC(c1ccccc1)c1ccccc1)c1ccc([N+](=O)[O-])o1`, which AC50 is on record?
Answer: The AC50 was 39100 nM.

Question: Which AC50 does the source give for `Cc1onc(C(=O)N2CCN(C(c3ccc(Cl)cc3)c3ccc(Cl)cc3)CC2)c1[N+](=O)[O-]` here?
Answer: Its AC50 is 71 nM.

Question: Which AC50 does the source give for `O=C(c1ccc([N+](=O)[O-])o1)N1CCN(C(c2ccc(F)cc2)c2ccc(F)cc2)CC1` here?
Answer: Its AC50 is 50800 nM.

Question: For `Cc1onc(C(=O)N2CCN(C(c3ccc(F)cc3)c3ccc(F)cc3)CC2)c1[N+](=O)[O-]`, which AC50 is on record?
Answer: The AC50 was 183 nM.

Question: For `COc1ccc(C(c2ccc(OC)cc2)N2CCN(C(=O)c3noc(C)c3[N+](=O)[O-])CC2)cc1`, which AC50 is on record?
Answer: The AC50 was 1570 nM.

Question: For `Cc1onc(C(=O)N2CCN(C(c3ccccc3)c3ccc(Cl)cc3)CC2)c1[N+](=O)[O-]` (stereo not drawn), which AC50 is on record?
Answer: Its AC50 is 129 nM.

Question: Which AC50 does the source give for `Cc1onc(C(=O)N2CCN(C(c3ccccc3)c3ccccc3)CC2)c1[N+](=O)[O-]` here?
Answer: Its AC50 is 2270 nM and 1030 nM.

Question: For `Cc1onc(C(=O)NCCNC(c2ccccc2)c2ccccc2)c1[N+](=O)[O-]`, which AC50 is on record?
Answer: Its AC50 is 21600 nM.

Question: With `Cc1onc(C(=O)N2CCCN(C(c3ccccc3)c3ccccc3)CC2)c1[N+](=O)[O-]` as the compound, how does the AC50 read?
Answer: The AC50 was 773 nM.
